The nature of series [1]: melting temperature; fluorescence melt of hairpins on a sequencing array, two-state fit, raised by 9.35 °C to match UV melts. The following applies: sodium 0.088 M. The procedure, abridged:
(§1)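 Melting temperature and folding enthalpy were derived from bootstrapped two-state fits. The fitted temperatures were raised by 9.35 °C to agree with UV melts, and four replicates were combined by inverse variance. The underlying data were Cy3 fluorescence images of library hairpins, with annealed Cy3 and quencher oligos, on a sequenced MiSeq flow cell in 50 mM Na-HEPES pH 8.0, 25 mM NaCl, taken in 2.5 °C steps up to 60 °C, normalised to pre-quench Cy3 and to control constructs.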

A short description of series [2]: folding enthalpy; higher = less favourable; fluorescence melt of hairpins on a sequencing array, two-state fit. To be noted: sodium 0.088 M. The procedure, abridged: as §1

For GGGCTTCGAAAGAACCC (((.(((....)))))), the Tm in series [1] was 48.6 °C. Besides, in series [2], the folding enthalpy is -28.9 kcal/mol.

Take GAGAACGAAAGTTCCCTC ((((((....)))..))): the Tm in series [1] is 38.9 °C. The folding enthalpy in series [2] is -14 kcal/mol.

Consider GGTGTTTCGAAAGAAACC (((..(((....)))))), for which, in series [1], the Tm is 42.5 °C. Further, in series [2], the folding enthalpy is -13.2 kcal/mol.

On to GCGAAAGGAAACCTTCGC (((((.(....).))))), for which the Tm in series [1] is 48.8 °C. For the same sequence, the folding enthalpy in series [2] was -34.4 kcal/mol.

As for GGGATTGGAAACAGTCCC ((((.((....)).)))), in series [1], the Tm was found to be 48.8 °C. Besides, the folding enthalpy in series [2] is -31.5 kcal/mol.

For the sequence GTCTGAGGAAACTCAAAC ((.((((....)))).)), the Tm in series [1] worked out at 24.5 °C. Besides, the folding enthalpy in series [2] is -11.3 kcal/mol.

GCTTTTTCGAAAGAAAGC (((..(((....)))))): the Tm in series [1] turned out to be 34.4 °C. Also, the folding enthalpy in series [2] is -17.7 kcal/mol.

GTTGATCGAAAGATAAC (((.(((....)))))): the Tm in series [1] is 28.9 °C. The folding enthalpy in series [2] was -13.3 kcal/mol.

Regarding GCTCCGCGAAAGCGATGC ((..(((....)))..)), the Tm in series [1] is 40.8 °C. For the same sequence, the folding enthalpy in series [2] is -13.3 kcal/mol.

Consider GGCGTCCCGAAAGGGGCC (((..(((....)))))), for which the Tm in series [1] came to 50.4 °C. For the same sequence, the folding enthalpy in series [2] is -14.3 kcal/mol.

For GAACCAGAAATGGTTC ((((((....)))))), the Tm in series [1] was determined as 54.2 °C. In series [2], the folding enthalpy is -33.6 kcal/mol.

Turning to GTCGGCGAAAGCCGGAC ((((((....))).))), in series [1], the Tm was 61.1 °C. The folding enthalpy in series [2] was -12.4 kcal/mol.

For GGATTCGAAAGAATATCC ((((((....)))..))), in series [1], the Tm amounted to 30.3 °C. In series [2], the folding enthalpy was -9.96 kcal/mol.

Regarding GCTAGTGGAAACACCAGC (((.(((....))).))), the Tm in series [1] was determined as 39.2 °C. In series [2], the folding enthalpy was -23.6 kcal/mol.

For the sequence CGTGACCGGAAACGGACG (((..(((....)))))), the Tm in series [1] turned out to be 36.2 °C. For the same sequence, in series [2], the folding enthalpy was -15.7 kcal/mol.

Turning to GAGGGCGAAAGCCATCTC ((((((....)))..))), the Tm in series [1] was found to be 65.6 °C. Moreover, in series [2], the folding enthalpy was -16.2 kcal/mol.

Take GCGTGCGAACGC ((((....)))): the Tm in series [1] worked out at 69 °C. Moreover, in series [2], the folding enthalpy was -18.2 kcal/mol.

GATCATTACATGATC ((((((...)))))): the Tm in series [1] is 50.2 °C. Also, the folding enthalpy in series [2] was -33.8 kcal/mol.

On to GATCAAGCGCTTGATC ((((((....)))))), for which, in series [1], the Tm was 55.9 °C. Also, the folding enthalpy in series [2] was -51.6 kcal/mol.

In the case of GGTTTCGGAAACAAAACC (((((.(....).))))), the Tm in series [1] came to 36.6 °C. Further, in series [2], the folding enthalpy is -22.7 kcal/mol.

Regarding GTTGTGTCGAAAGACAAC (((..(((....)))))), in series [1], the Tm stood at 51.1 °C. The folding enthalpy in series [2] is -24.9 kcal/mol.

Consider GCCTTGCGAAAGCCAGGC ((((.((....)).)))), for which, in series [1], the Tm was determined as 62.6 °C. Moreover, in series [2], the folding enthalpy is -31.4 kcal/mol.

As for GATCCGGATGCGGATC ((((((....)))))), the Tm in series [1] worked out at 58.5 °C. Further, the folding enthalpy in series [2] was -35.4 kcal/mol.

In the case of GCACCACGAAAGTGATGC (((.(((....))).))), the Tm in series [1] turned out to be 55.7 °C. In addition, in series [2], the folding enthalpy is -36.5 kcal/mol.

Take GGCCTAGGAAACTAGGCC (((((((....))))))): the Tm in series [1] came to 68.6 °C. For the same sequence, the folding enthalpy in series [2] was -32.8 kcal/mol.

With GTGTCGGAAACGACAC ((((((....)))))), the Tm in series [1] was found to be 69.2 °C. Moreover, the folding enthalpy in series [2] is -30.9 kcal/mol.

Consider GATCCCTTGGGGATC ((((((...)))))), for which, in series [1], the Tm is 60.1 °C. In addition, the folding enthalpy in series [2] was -33 kcal/mol.

Take GCAGCCGGAAACGACCGC ((.(.((....)).).)): the Tm in series [1] turned out to be 31.2 °C. Besides, in series [2], the folding enthalpy is -20.9 kcal/mol.

GTACGCGAAAGCGATAC ((((((....))).))): the Tm in series [1] stood at 48.2 °C. The folding enthalpy in series [2] was -13.9 kcal/mol.

Regarding GATCGCCATTGCGATC ((((((....)))))), in series [1], the Tm worked out at 67.5 °C. Besides, in series [2], the folding enthalpy was -38 kcal/mol.

As for GCACTGCGAAAGCCTTGC (((..((....))..))), in series [1], the Tm is 36.6 °C. Besides, the folding enthalpy in series [2] was -21.9 kcal/mol.

With GGCCCGGGAAACCGGACC ((.((((....)))).)), the Tm in series [1] was determined as 57.5 °C. Further, in series [2], the folding enthalpy was -29.3 kcal/mol.

In the case of CGCTAGAAATAGCG (((((....))))), in series [1], the Tm is 51.8 °C. Further, the folding enthalpy in series [2] was -24.9 kcal/mol.

GGGACAACGAAAGTTCCC (((..(((....)))))): the Tm in series [1] stood at 39.4 °C. In addition, the folding enthalpy in series [2] was -22.4 kcal/mol.

Consider GGTCGACGAAAGTCCACC (((.(((....))).))), for which the Tm in series [1] amounted to 43.9 °C. Further, the folding enthalpy in series [2] was -25.6 kcal/mol.

Regarding GGTTTCGAAAGAAATACC ((((((....)))..))), the Tm in series [1] was determined as 32.7 °C. Also, the folding enthalpy in series [2] is -19.6 kcal/mol.

Turning to GTCTTGACGAAAGTCGAC (((..(((....)))))), the Tm in series [1] was 35.5 °C. For the same sequence, the folding enthalpy in series [2] was -11 kcal/mol.

For the origin of these results see the array DNA melting data of Ke et al. (doi:10.1101/2024.01.08.574731).
